Data reported in ChEMBL document CHEMBL4706754, “Trisubstituted Pyrrolinones as Small-Molecule Inhibitors Disrupting the Protein-RNA Interaction of LIN28 and Let-7” (ACS Med Chem Lett, 2021).
One block for each molecule: values may come before it. Active and inactive are the calls of the source. No cut-off for these calls is given here.

What was measured:
[1] = Stabilization of interaction of GST-fused C-terminal region of PMA2 YDI (unknown origin)/eGFP-fused tobacco 14-3-3 expressed in Escherichia coli incubated for 2 hrs by fluorescence based analysis relative to PPI-1
[2] = Inhibition of human His-tagged LIN28A (16 to 187 residues) interaction with FAM-labelled preE-let-7f-1 miRNA (unknown origin) pretreated with protein for 30 mins followed by miRNA addition and measured after 15 mins by fluorescence polarization assay
Outline: (§1)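 LIN28A (residues 16–187) purified by nickel affinity chromatography; tested both His-tagged and with tag removed by TEV protease. Protein titrated into FAM-labeled preE-let-7f-1, FP read alongside total fluorescence. Unlabeled preE-let-7f-1 as positive control. Dose–response over eight concentrations, top 60 μM or 30 μM, in quadruplicate; some IC50s extrapolated from the observed curves.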

[3] = Stabilization of interaction of GST-fused C-terminal region of PMA2 YDI (unknown origin)/eGFP-fused tobacco 14-3-3 expressed in Escherichia coli incubated for 2 hrs by fluorescence based analysis
[4] = Inhibition of human His-tagged LIN28A(16 to 187 residues) interaction with mouse preE-let-7f-Cy3 miRNA at 2.5 to 75 uM pretreated with protein for 2 hrs followed by incubation with miRNA and measured after 15 mins by EMSA method relative to control; conditions: dose 2.5-75 µM, time 135.0 min
[5] = Inhibition of LIN28 (unknown origin) expressed in Escherichia coli BL21 (DE3) Rosetta interaction with FAM-labelled preE-let-7 miRNA (unknown origin) by fluorescence polarization assay; parameters: species or system Homo sapiens; outline: as §1
[6] = test system: JAR; test: Inhibition of LIN28/let-7 miRNA interaction in human JAR cells assessed as increase in cellular let-7a mature miRNA level at 5 to 20 uM measured after 24 hrs by RT-qPCR analysis; type: cell-based; conditions: dose 5-20 µM
[7] = target: T1, Protein lin-28 homolog A (Homo sapiens) (UniProt Q9H9Z2); test: Inhibition of LIN28A cold shock domain (16 to 126 residues) (unknown origin) assessed as increase in thermal stability measured after 45 mins by differential scanning fluorimetry; conditions: dose 0.78-100 µM
T1 sequence (whole entry): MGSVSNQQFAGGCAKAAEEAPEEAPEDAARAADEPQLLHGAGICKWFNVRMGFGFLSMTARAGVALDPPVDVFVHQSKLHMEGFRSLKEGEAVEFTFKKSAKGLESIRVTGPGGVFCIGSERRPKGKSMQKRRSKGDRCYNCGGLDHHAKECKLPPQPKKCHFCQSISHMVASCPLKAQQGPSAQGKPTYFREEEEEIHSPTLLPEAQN

[8] = test system: JAR; test: Inhibition of LIN28/let-7 miRNA interaction in human JAR cells assessed as increase in cellular let-7g mature miRNA level at 5 to 20 uM measured after 24 hrs by RT-qPCR analysis; type: cell-based; conditions: dose 5-20 µM
[9] = Inhibition of human His-tagged LIN28A (16 to 187 residues) interaction with mouse preE-let-7f-Cy3 miRNA pretreated with protein for 2 hrs followed by incubation with miRNA and measured after 15 mins by EMSA method; conditions: time 135.0 min

SMILES: O=C(O)c1ccc(C2C(C(=O)c3ccccc3)=C(O)C(=O)N2c2ccc(O)c(C(=O)O)c2)cc1 (configuration not stated)
Activity [1]: < 30%

SMILES: O=C(C1=C(O)C(=O)N(c2ccc(O)c(C(=O)O)c2)C1c1ccc([N+](=O)[O-])cc1)c1ccccc1 (configuration not stated)
EC50 [3]: 100 µM

SMILES: O=C(O)c1cccc(N2C(=O)C(O)=C(C(=O)c3ccc(Br)cc3)C2c2ccc(-c3nccs3)cc2)c1 (configuration not stated)
inhibition [4]: inactive

SMILES: COc1ccc(C(=O)C2=C(O)C(=O)N(c3ccc(O)c(C(=O)O)c3)C2c2ccc(C(=O)O)cc2)cc1 (configuration not stated)
IC50 [2]: 30 µM

Second part, led by results:

IC50 [2]: 30 µM
SMILES: O=C(O)c1ccc(C2C(C(=O)c3ccc(Br)cc3)=C(O)C(=O)N2c2ccc(O)c(C(=O)O)c2)cc1 (configuration not stated)

IC50 [2]: 30 µM
SMILES: O=C(O)c1cccc(N2C(=O)C(O)=C(C(=O)c3ccccc3)C2c2ccc(-c3nccs3)cc2)c1 (configuration not stated)

IC50 [5]: 7 µM
SMILES: CCOc1cccc2c1N[C@@H](c1ccc(C(=O)O)cc1)[C@H]1CC=C[C@@H]21

Activity [1]: < 30%
Activity [7]: Dose-dependent effect
inhibition [9]: Dose-dependent effect
SMILES: O=C(C1=C(O)C(=O)N(c2ccc(O)c(C(=O)O)c2)C1c1ccc(-c2nccs2)cc1)c1ccc(Br)cc1 (configuration not stated)
inhibition [6]: Active
inhibition [8]: Active
